Data reported in ChEMBL document CHEMBL4689842, “EUbOPEN Chemogenomics Library wave 1” (2021).

Test system: HEK-293T
Assay: Multiplex assay against HEK293T;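 on Population Tubulin-Different-Phenotype (%): share of the cells with healthy nuclei that show this phenotype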
Assay type: toxicity, cell-based
Conditions: human
Procedure, shortened: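 Hoechst33342, BioTracker Green Microtubule Cytoskeleton Dye, MitoTracker Red and Annexin V Alexa Fluor 680 were added to live cells at seeding, and imaging on a CQ1 microscope at 37°C and 5% CO2 followed compound addition. Gating by CellPathfinder machine learning separated cells into Hoechst high-intensity objects or normal cells, then normal cells into healthy, pyknosed or fragmented nuclei, then pyknosed cells into mitotic or apoptotic. Per cents of healthy-nucleus cells are reported for the tubulin, mitochondrial-mass and membrane-permeability phenotypes.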

[1] = 12 h, 1 µM, compound concentration 1 uM, replicate 1
[2] = 12 h, 1 µM, compound concentration 1 uM, replicate 2
[3] = 12 h, 10 µM, compound concentration 10 uM, replicate 1
[4] = 12 h, 10 µM, compound concentration 10 uM, replicate 2
[5] = 24 h, 1 µM, compound concentration 1 uM, replicate 1
[6] = 24 h, 1 µM, compound concentration 1 uM, replicate 2
[7] = 24 h, 10 µM, compound concentration 10 uM, replicate 1
[8] = 24 h, 10 µM, compound concentration 10 uM, replicate 2
[9] = 48 h, 1 µM, compound concentration 1 uM, replicate 1
[10] = 48 h, 1 µM, compound concentration 1 uM, replicate 2
[11] = 48 h, 10 µM, compound concentration 10 uM, replicate 1
[12] = 48 h, 10 µM, compound concentration 10 uM, replicate 2

CC(C)(O)CNc1ncc(-c2ccnc(Nc3ccnc(Cl)c3)n2)c(CC2CC2)n1
Population Apoptotic (%) [1]: 59% | Population Fragmented Nuclei (%) [1]: 14% | Population Healthy Nuclei (%) [1]: 25% | Population Hoechst High Intensity Objects (%) [1]: 16% | Population Membrane Permeable-Phenotype (%) [1]: 4% | Population Mitochondria Different-Phenotype (%) [1]: 90% | Population Mitotic Cells (%) [1]: 40% | Population Normal (%) [1]: 83% | Population Pyknosed Nuclei (%) [1]: 59% | Population Tubulin-Different-Phenotype (%) [1]: 75% | Total Cell Count [1]: 287 | Population Apoptotic (%) [2]: 17% | Population Fragmented Nuclei (%) [2]: 9% | Population Healthy Nuclei (%) [2]: 23% | Population Hoechst High Intensity Objects (%) [2]: 8% | Population Membrane Permeable-Phenotype (%) [2]: 13% | Population Mitochondria Different-Phenotype (%) [2]: 13% | Population Mitotic Cells (%) [2]: 82% | Population Normal (%) [2]: 91% | Population Pyknosed Nuclei (%) [2]: 67% | Population Tubulin-Different-Phenotype (%) [2]: 31% | Total Cell Count [2]: 133 | Population Apoptotic (%) [3]: 72% | Population Fragmented Nuclei (%) [3]: 11% | Population Healthy Nuclei (%) [3]: 5% | Population Hoechst High Intensity Objects (%) [3]: 23% | Population Membrane Permeable-Phenotype (%) [3]: 13% | Population Mitochondria Different-Phenotype (%) [3]: 93% | Population Mitotic Cells (%) [3]: 27% | Population Normal (%) [3]: 76% | Population Pyknosed Nuclei (%) [3]: 83% | Population Tubulin-Different-Phenotype (%) [3]: 86% | Total Cell Count [3]: 381 | Population Apoptotic (%) [4]: 52% | Population Fragmented Nuclei (%) [4]: 4% | Population Healthy Nuclei (%) [4]: 3% | Population Hoechst High Intensity Objects (%) [4]: 14% | Population Membrane Permeable-Phenotype (%) [4]: 28% | Population Mitochondria Different-Phenotype (%) [4]: 85% | Population Mitotic Cells (%) [4]: 47% | Population Normal (%) [4]: 85% | Population Pyknosed Nuclei (%) [4]: 91% | Population Tubulin-Different-Phenotype (%) [4]: 42% | Total Cell Count [4]: 213 | Population Apoptotic (%) [5]: 49% | Population Fragmented Nuclei (%) [5]: 12% | Population Healthy Nuclei (%) [5]: 28% | Population Hoechst High Intensity Objects (%) [5]: 15% | Population Membrane Permeable-Phenotype (%) [5]: 1% | Population Mitochondria Different-Phenotype (%) [5]: 82% | Population Mitotic Cells (%) [5]: 50% | Population Normal (%) [5]: 84% | Population Pyknosed Nuclei (%) [5]: 58% | Population Tubulin-Different-Phenotype (%) [5]: 89% | Total Cell Count [5]: 319 | Population Apoptotic (%) [6]: 27% | Population Fragmented Nuclei (%) [6]: 9% | Population Healthy Nuclei (%) [6]: 34% | Population Hoechst High Intensity Objects (%) [6]: 5% | Population Membrane Permeable-Phenotype (%) [6]: 6% | Population Mitochondria Different-Phenotype (%) [6]: 27% | Population Mitotic Cells (%) [6]: 72% | Population Normal (%) [6]: 94% | Population Pyknosed Nuclei (%) [6]: 56% | Population Tubulin-Different-Phenotype (%) [6]: 68% | Total Cell Count [6]: 145 | Population Apoptotic (%) [7]: 73% | Population Fragmented Nuclei (%) [7]: 15% | Population Healthy Nuclei (%) [7]: 3% | Population Hoechst High Intensity Objects (%) [7]: 23% | Population Membrane Permeable-Phenotype (%) [7]: 11% | Population Mitochondria Different-Phenotype (%) [7]: 100% | Population Mitotic Cells (%) [7]: 26% | Population Normal (%) [7]: 76% | Population Pyknosed Nuclei (%) [7]: 81% | Population Tubulin-Different-Phenotype (%) [7]: 100% | Total Cell Count [7]: 382 | Population Apoptotic (%) [8]: 64% | Population Fragmented Nuclei (%) [8]: 2% | Population Healthy Nuclei (%) [8]: 2% | Population Hoechst High Intensity Objects (%) [8]: 16% | Population Membrane Permeable-Phenotype (%) [8]: 40% | Population Mitochondria Different-Phenotype (%) [8]: 80% | Population Mitotic Cells (%) [8]: 35% | Population Normal (%) [8]: 83% | Population Pyknosed Nuclei (%) [8]: 94% | Population Tubulin-Different-Phenotype (%) [8]: 40% | Total Cell Count [8]: 208 | Population Apoptotic (%) [9]: 40% | Population Fragmented Nuclei (%) [9]: 22% | Population Healthy Nuclei (%) [9]: 29% | Population Hoechst High Intensity Objects (%) [9]: 17% | Population Membrane Permeable-Phenotype (%) [9]: 3% | Population Mitochondria Different-Phenotype (%) [9]: 62% | Population Mitotic Cells (%) [9]: 59% | Population Normal (%) [9]: 82% | Population Pyknosed Nuclei (%) [9]: 47% | Population Tubulin-Different-Phenotype (%) [9]: 68% | Total Cell Count [9]: 360 | Population Apoptotic (%) [10]: 25% | Population Fragmented Nuclei (%) [10]: 5% | Population Healthy Nuclei (%) [10]: 68% | Population Hoechst High Intensity Objects (%) [10]: 5% | Population Membrane Permeable-Phenotype (%) [10]: 10% | Population Mitochondria Different-Phenotype (%) [10]: 10% | Population Mitotic Cells (%) [10]: 75% | Population Normal (%) [10]: 94% | Population Pyknosed Nuclei (%) [10]: 26% | Population Tubulin-Different-Phenotype (%) [10]: 57% | Total Cell Count [10]: 209 | Population Apoptotic (%) [11]: 72% | Population Fragmented Nuclei (%) [11]: 22% | Population Healthy Nuclei (%) [11]: 1% | Population Hoechst High Intensity Objects (%) [11]: 28% | Population Membrane Permeable-Phenotype (%) [11]: 25% | Population Mitochondria Different-Phenotype (%) [11]: 100% | Population Mitotic Cells (%) [11]: 27% | Population Normal (%) [11]: 71% | Population Pyknosed Nuclei (%) [11]: 76% | Population Tubulin-Different-Phenotype (%) [11]: 100% | Total Cell Count [11]: 373 | Population Apoptotic (%) [12]: 63% | Population Fragmented Nuclei (%) [12]: 6% | Population Healthy Nuclei (%) [12]: 3% | Population Hoechst High Intensity Objects (%) [12]: 16% | Population Membrane Permeable-Phenotype (%) [12]: 0% | Population Mitochondria Different-Phenotype (%) [12]: 71% | Population Mitotic Cells (%) [12]: 36% | Population Normal (%) [12]: 83% | Population Pyknosed Nuclei (%) [12]: 89% | Population Tubulin-Different-Phenotype (%) [12]: 71% | Total Cell Count [12]: 212
